# High-throughput results as filed in PubChem.
# MT stabilize HCS = microtubule stabilizers in HeLa cells, primary screen, imaging, high-content imaging | HeLa tubulin immunostaining HCS, 24 h; share of cells brighter than vehicle mean+2SD | % tubulin-high responders, % at 10 µM | 200,000 compounds, 0.83% hits;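 active = plate Z-score above 3 for both tubulin-high and condensed-nucleus cell shares, with cell loss under 80%, at 10 µM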;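 also: anti alpha tubulin signal scored within the nucleus-defined area of each cell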
# Autophagy mod = autophagy modulators in MEF cells, primary screen, imaging, high-content, MEF GFP-LC3 | MEF GFP-LC3 puncta imaging; test concentration mostly 10 µM | 190,000 compounds, 0.98% hits | calls only at 10 µM (by protocol);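 active = percentage of spot-positive cells more than 3 SD above its plate mean, without a fluorescence outlier flag or 80% toxicity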
# Dynein transport = inhibitors of GR-EGFP nuclear translocation, primary screen, dynein cargo transport inhibitor project, imaging, high-content, 3617.4 mouse cells. 220,000 compounds, 0.47% hits. z-score, hits read low. test concentration mostly 20 µM; stimulated with dexamethasone, 1 µM; hits give low values;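 active = plate z-score of nuclear minus cytoplasmic receptor signal below a set negative limit, without overly bright fluorescence or cell loss, cut at about -3.5 in these data, passing the limit was not always enough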;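 also: z-score of nuclear minus cytoplasmic ring GR-EGFP intensity difference per well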
#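 Buffer or medium: tet-free medium with charcoal-stripped serum / Also added: dexamethasone agonist, 1.0 µM final, for 30 min / Timing: induction 48 h, compound 1 h, agonist 30 min / Measured by: high-content fluorescence imaging after fixation / Read-out: nuclear-to-cytoplasmic GR-EGFP distribution per well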
# bCat nuc transl = modulators of beta-catenin nuclear translocation, primary screen, imaging, HeLa cells, immunofluorescence, high-content; nuclear translocation activity, % at 5 µM; 190,000 compounds, 0.3% hits; AID 1665, 2009;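 active = nuclear translocation activity above 50% at 5 µM, with a well cell count of 50 or more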;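 also: per-cell ratio of nuclear to cytoplasmic median beta-catenin stain intensity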
#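 System: Human HeLa cells, endogenous beta-catenin | Compound dosing: 5 µM primary, 0.02–20 µM confirmation | Timing: 24 h compound exposure at 37°C, 5% CO2 | Measured by: Fluorescence imaging of beta-catenin antibody stain plus DAPI | Read-out basis: % activation of per-cell nuclear versus cytoplasmic median beta-catenin signal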
# Hsp70 activator = Hsp70 transcriptional activators, primary screen, cell-based, HeLa, Hsp70 promoter luciferase, luminescence, 10 µM | HeLa Hsp70 promoter luciferase reporter; scaled: vehicle 0, proteasome-inhibitor control 100% | activation, % at 10 µM | 200,000 compounds, 0.04% hits;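 active = activation above the mean across all tested compounds plus 3 SD, cutoff set per campaign, cut at about 5.5% in these data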
# Numbers stand for hits; i = inactive; nt = not tested or not shown; + = active, no number. A selection: hits, their analogues and other compounds. The true share with any hit is near 2.1%.
SMILES,MT stabilize HCS,Autophagy mod,Dynein transport,bCat nuc transl,Hsp70 activator
Cc1csc(NC(=O)CSc2nnc3c4ccccc4nc(C(C)(C)C)n23)n1,46.3,i,i,58.5,i
O=C(c1ccc(N2CCCCC2)c([N+](=O)[O-])c1)N1CCOCC1,i,i,i,i,i
O=C(Nc1ccc(N2CCN(c3ccc(O)cc3)CC2)cc1)Oc1ccccc1,18,i,i,i,i
Cc1cccc(C(=O)Nc2ccc(O)c3c(=O)cc(-c4ccccc4Cl)oc23)c1,i,+,i,nt,i
COc1cc2cc(C)c3nnc(SCC(=O)Nc4cc(C)on4)n3c2cc1OC,i,i,i,i,i
COc1ccc(S(=O)(=O)Nc2cc(Sc3ncn[nH]3)c(O)c3ccccc23)cc1,i,i,-4.5,nt,i
O=c1[nH]nc(N2CCOCC2)c(=O)[nH]1,nt,nt,i,i,nt
C/C(CS(=O)(=O)c1ccccc1)=N\O,i,i,i,i,i
COc1ccc(NC2c3ccccc3C(=O)N2Cc2ccccc2Cl)cc1OC (stereo not drawn),nt,nt,i,i,nt
Cc1cc(N2CCN(C)CC2)nc2ccc(NC(=S)N3CCCCC3)cc12,i,i,i,i,i
CCOC(=O)c1sc2cc([N+](=O)[O-])cc(SCCO)c2c1N,i,+,i,i,i
O=C(NCc1ccco1)C1CC(c2cccc([N+](=O)[O-])c2)=NO1 (stereo not drawn),i,i,i,i,i
COc1ccc(NS(=O)(=O)c2cc(NC(=O)c3cccs3)ccc2N2CCOCC2)cc1,13.0,i,i,i,i
COc1ccc(NC(=O)CC2C(=O)N(c3ccc(OC)cc3)C(=O)N2Cc2ccc(OC)c(OC)c2)cc1 (stereo not drawn),i,i,i,i,i
N#Cc1ccc(C(=O)Nc2cccc3ncccc23)c(F)c1,i,i,i,i,i
CN(C)Cc1cc(C(C)(C)C)c(O)c(C(C)(C)C)c1,i,i,i,i,i
Cc1cc(N2CCN(C)CC2)nc2ccc(NC(=S)NCCCN3CCc4ccccc4C3)cc12,i,i,i,i,i
O=C1c2cccc3c(N4CCCCC4)ccc(c23)C(=O)N1c1ccc(O)cc1,i,+,i,i,i
CCCOc1c(OC)cccc1C1CC(=O)Nc2cc3c(cc21)OCO3 (stereo not drawn),37,i,i,i,i
CN1CCN(C2=C(Cl)C(=O)N(Cc3ccccc3)C2=O)CC1,i,i,i,i,i
Cc1nc2ccccc2n1CC(=O)N1CC(=O)Nc2ccccc21,i,i,i,i,i
COc1ccc([N+](=O)[O-])cc1NC(=O)C(C)OC(=O)c1ccccn1 (stereo not drawn),i,i,i,i,i
CCNC(=S)Nc1cccc(F)c1C,i,i,i,i,i
CCOc1ccc(S(=O)(=O)Nc2cccc(OC)c2)cc1,16.2,i,i,nt,i
O=c1[nH]c(CN2CCN(c3ccccc3)CC2)nc2scc(-c3ccccc3)c12,19.9,i,i,nt,i
SMILES,MT stabilize HCS,Autophagy mod,Dynein transport,bCat nuc transl,Hsp70 activator
O=C(CSc1nnc(-c2cccs2)o1)N1CCc2ccccc21,i,i,i,i,i
CN(C)c1ccc(/C=C/C(O)=C2/C(=O)N(C)C3(C)CC2c2ccccc2O3)cc1 (stereo not drawn),i,i,i,i,i
CCOc1ccc(S(=O)(=O)Nc2cccc(N(C)S(C)(=O)=O)c2)cc1,i,i,i,i,i
Cc1ccc(-c2csc(NC(=O)CSc3nc4ccccc4c(=O)n3CCCN(C)C)n2)cc1,i,+,i,i,i
CC1=C(C)C(=O)NC(Nc2nc(C)c3cc(C)cc(C)c3n2)N1 (stereo not drawn),i,+,i,nt,i
COc1ccccc1C1CC(=O)Nc2cc3c(cc21)OCCO3 (stereo not drawn),i,+,i,i,i
COc1ccccc1-n1cnnc1SCC(=O)Nc1cc(C)on1,17,i,i,i,i
CCCOc1c(OC)cccc1C1CC(=O)Nc2cc3c(cc21)OCCO3 (stereo not drawn),51,i,i,nt,i
CCc1nnc(NC(=O)CSc2nnc(-c3ccccc3O)n2-c2ccc(C)cc2)s1,38,i,i,i,i
CCOc1ccc(NS(=O)(=O)c2ccc(OCC)c3ncccc23)cc1,44,i,i,i,i
Cc1nn(C)c2nc(-c3cccs3)cc(C(F)(F)F)c12,i,i,i,i,i
CC1=NN(c2cccc(C(=O)O)c2)C(=O)/C1=C\C=C\c1ccco1,i,i,-4.6,i,i
O=C(NCc1cccnc1)c1cc2nc(-c3cccs3)cc(C(F)(F)Cl)n2n1,i,i,i,i,i
CNS(=O)(=O)c1ccc(C(C)(C)C)cc1,i,i,i,i,i
CC(C1CC1)N(Cc1ccccc1)C(=S)Nc1ccccc1Cl (stereo not drawn),i,i,i,i,i
C=CCOc1c(OC)cc(Cl)cc1C1NC(=O)NC(C)=C1C(C)=O (stereo not drawn),i,i,i,i,i
COc1ccc(Nc2nc(C)nc3sc4c(c23)CCC4)cc1O,21,i,i,i,i
Cc1[nH]c2ccccc2c1C(=O)CSc1ccccc1,i,i,i,i,i
COc1ccccc1NC(=O)c1sc2nc(Cc3ccccc3)cc(C(F)(F)F)c2c1N,i,+,i,i,i
CCCCN(Cc1ccccc1)C(=O)CCN1C(=O)C2C3C=CC(C3)C2C1=O (stereo not drawn),i,i,i,i,i
CC(C)[C@H]1C=C(C(=O)O)O[C@@H](OCCCCO)C1,nt,nt,i,i,nt
COc1ccc2cc(CN(CC3CCCO3)C(=S)Nc3ccccc3)c(=O)[nH]c2c1 (stereo not drawn),27,i,i,i,i
Clc1nc(CN2CCOCC2)nc2sc3c(c12)CCC3,i,i,i,i,i
COc1ccc(C2C(Oc3ccccc3)C(=O)N2c2cc(C)ccc2C)cc1OC (stereo not drawn),i,i,i,nt,i
Cc1ccc(NC(=S)N(CCCN2CCN(C)CC2)Cc2cccs2)cc1C,i,+,i,i,i
SMILES,MT stabilize HCS,Autophagy mod,Dynein transport,bCat nuc transl,Hsp70 activator
CCOc1ccc(C2C(C(=O)/C=C/c3ccco3)=C(O)C(=O)N2CCN2CCOCC2)cc1OC (stereo not drawn),i,i,i,i,i
COC(=O)/C(=C1/Oc2ccc(C(C)(C)C)cc2S1)C(F)(F)F,i,i,i,i,i
Cc1ccc2nc(C)c(C(=O)N/N=C/c3cccc([N+](=O)[O-])c3)cc2c1,i,i,i,nt,i
CCCCc1nc2sc3c(SCCN(C)C)ncnc3c2c2c1CCC2,nt,nt,i,i,nt
Cn1c(=O)c(=O)n(C)c2cc(S(=O)(=O)Nc3ccc4c(c3)OCCO4)ccc21,i,i,i,i,i
Cn1c(=O)oc2cc(S(=O)(=O)N3CCC(C(=O)NCc4ccc(F)cc4)CC3)ccc21,i,+,i,nt,i
COc1ccc(-n2c(SCc3ccc(C#N)cc3)nnc2-c2ccccn2)cc1,i,i,i,i,i
Cc1cc(N2CCN(C)CC2)nc2ccc(NC(=S)NCCN3CCc4ccccc4C3)cc12,i,+,i,i,i
